ChEMBL document CHEMBL1142961, “Novel selective inhibitors of the zinc plasmodial aminopeptidase PfA-M1 as potential antimalarial agents” (J Med Chem, 2007)

Columns and labels:
[1] = molecular target: T1, Aminopeptidase N (Plasmodium falciparum FcB1/Columbia) (UniProt O96935); experiment: Inhibition of Plasmodium falciparum FcB1 M1 aminopeptidase at 10 uM
T1 sequence (whole entry): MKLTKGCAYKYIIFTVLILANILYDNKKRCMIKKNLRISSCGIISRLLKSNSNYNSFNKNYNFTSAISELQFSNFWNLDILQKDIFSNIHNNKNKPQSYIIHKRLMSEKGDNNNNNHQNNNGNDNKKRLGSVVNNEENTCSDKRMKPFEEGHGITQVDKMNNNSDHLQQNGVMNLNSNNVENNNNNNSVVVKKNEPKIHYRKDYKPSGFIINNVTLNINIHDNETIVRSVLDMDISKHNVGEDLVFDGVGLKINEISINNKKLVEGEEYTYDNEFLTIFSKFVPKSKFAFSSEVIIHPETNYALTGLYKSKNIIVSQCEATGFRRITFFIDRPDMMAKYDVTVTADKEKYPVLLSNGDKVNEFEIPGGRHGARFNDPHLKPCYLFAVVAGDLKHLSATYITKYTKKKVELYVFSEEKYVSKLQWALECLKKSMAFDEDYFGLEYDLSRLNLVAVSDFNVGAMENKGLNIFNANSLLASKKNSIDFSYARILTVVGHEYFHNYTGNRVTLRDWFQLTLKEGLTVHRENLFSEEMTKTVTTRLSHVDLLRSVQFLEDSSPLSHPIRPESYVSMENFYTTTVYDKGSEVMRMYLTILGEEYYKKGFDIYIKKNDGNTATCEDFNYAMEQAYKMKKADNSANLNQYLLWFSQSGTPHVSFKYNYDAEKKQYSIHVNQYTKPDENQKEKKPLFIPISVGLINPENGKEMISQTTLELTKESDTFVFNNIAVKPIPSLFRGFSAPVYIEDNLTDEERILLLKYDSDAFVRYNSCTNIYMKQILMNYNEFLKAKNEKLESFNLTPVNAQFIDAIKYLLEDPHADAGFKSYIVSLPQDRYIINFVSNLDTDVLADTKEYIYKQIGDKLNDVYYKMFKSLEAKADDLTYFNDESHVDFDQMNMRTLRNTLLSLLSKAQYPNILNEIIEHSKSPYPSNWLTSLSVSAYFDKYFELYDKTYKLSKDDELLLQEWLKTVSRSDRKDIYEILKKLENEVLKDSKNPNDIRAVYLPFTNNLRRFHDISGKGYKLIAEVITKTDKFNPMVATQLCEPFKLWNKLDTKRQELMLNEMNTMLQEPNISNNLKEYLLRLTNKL
How it was run: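 Native enzyme purified from P. falciparum FcB1, diluted 10-fold in 25 mM Tris-HCl pH 7.4. Preincubated with inhibitor for 10 min at room temperature, then Leu-pNA substrate added (0.3 mM stock, Km 0.099 mM). Kinetics followed at 405 nm at room temperature. Initial velocities normalized to a no-inhibitor control. Single-point screen at 10 µM; IC50 from velocity versus inhibitor concentration curves. Bestatin used as reference.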

[2] = molecular target: T2, Aminopeptidase N (Sus scrofa) (UniProt P15145); experiment: Inhibition of pig kidney microsomal APN at 10 uM
T2 sequence (whole entry): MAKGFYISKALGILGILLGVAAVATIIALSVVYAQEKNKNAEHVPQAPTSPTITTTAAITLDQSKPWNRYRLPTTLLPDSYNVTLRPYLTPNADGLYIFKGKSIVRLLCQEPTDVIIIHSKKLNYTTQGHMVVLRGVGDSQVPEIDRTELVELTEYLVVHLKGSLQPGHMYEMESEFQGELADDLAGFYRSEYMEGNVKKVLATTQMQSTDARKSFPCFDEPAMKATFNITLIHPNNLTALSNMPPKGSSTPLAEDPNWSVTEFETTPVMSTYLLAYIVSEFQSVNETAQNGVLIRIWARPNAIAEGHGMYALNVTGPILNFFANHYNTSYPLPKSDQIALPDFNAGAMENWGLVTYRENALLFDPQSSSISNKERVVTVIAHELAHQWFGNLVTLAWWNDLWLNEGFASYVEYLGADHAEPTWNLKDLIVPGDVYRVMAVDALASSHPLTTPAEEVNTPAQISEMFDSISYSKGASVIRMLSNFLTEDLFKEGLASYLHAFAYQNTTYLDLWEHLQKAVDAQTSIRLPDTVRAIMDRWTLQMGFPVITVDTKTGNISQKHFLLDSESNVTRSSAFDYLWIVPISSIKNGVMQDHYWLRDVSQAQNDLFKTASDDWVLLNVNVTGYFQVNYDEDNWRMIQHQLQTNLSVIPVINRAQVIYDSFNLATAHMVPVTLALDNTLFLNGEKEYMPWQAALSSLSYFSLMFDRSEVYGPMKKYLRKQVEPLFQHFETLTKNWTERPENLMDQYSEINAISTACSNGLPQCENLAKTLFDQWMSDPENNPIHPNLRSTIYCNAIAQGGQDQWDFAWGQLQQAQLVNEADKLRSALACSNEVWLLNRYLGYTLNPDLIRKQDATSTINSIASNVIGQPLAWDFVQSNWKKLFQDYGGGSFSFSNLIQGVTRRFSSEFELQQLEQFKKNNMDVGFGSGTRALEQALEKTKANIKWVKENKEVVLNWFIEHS
How it was run: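 Porcine kidney microsomal APN (ammonium sulfate suspension) diluted 600-fold in 25 mM Tris-HCl pH 7.4. Preincubated with inhibitor for 10 min at room temperature, then Leu-pNA added (0.3 mM stock). Hydrolysis followed at 405 nm at room temperature. Rates normalized to a no-inhibitor control. Single point at 10 µM; IC50 from concentration-velocity curves. Bestatin used as reference.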

Structure (SMILES) | inhibition [1] [%] | inhibition [2] [%]
CC(C)CC(C(=O)NO)C(=O)N(CCCCc1ccccc1)CC(C)C (stereo unspecified) | 42 | 60
O=C(CC(=O)NCc1cccnc1)NO | 3 | 18
NC(C(=O)NO)C(=O)NCc1cccc(Oc2ccccc2)c1 (stereo unspecified) | 51 | 31
O=C(NO)C(Cc1ccccc1)C(=O)NCc1cccnc1 (stereo unspecified) | -6 | 15
O=C(CC(=O)NCc1ccc(Cl)cc1)NO | 10 | 13
CC(C)CC(C(=O)NO)C(=O)NCc1cccc(-c2ccccc2)c1 (stereo unspecified) | 69 | 95
CN(CCCNC(=O)C(N)C(=O)NO)c1ccccc1 (stereo unspecified) | 3 | 18
NC(C(=O)NO)C(=O)NCc1cccnc1 (stereo unspecified) | -6 | 24
CN(CCCNC(=O)CC(=O)NO)c1ccccc1 | 22 | 32
CC(C)CC(C(=O)NO)C(=O)NCCc1ccccn1 (stereo unspecified) | 30 | 86
NC(C(=O)NO)C(=O)N1CCC(Cc2ccccc2)CC1 (stereo unspecified) | 45 | 39
CC(C)CC(C(=O)NO)C(=O)NC1Cc2ccccc2C1 (stereo unspecified) | 61 | 93
NC(C(=O)NO)C(=O)NC1CCN(Cc2ccccc2)CC1 (stereo unspecified) | -4 | 25
CC(C)CN(CCCCc1ccccc1)C(=O)C(N)C(=O)NO (stereo unspecified) | 37 | -1
O=C(NO)C(Cc1cccc(Oc2ccccc2)c1)C(=O)N[C@H]1CCN(Cc2ccccc2)C1 (stereo partly specified) | 41 | 86
CC(C)CC(C(=O)NO)C(=O)NCc1ccc(C(F)(F)F)cc1 (stereo unspecified) | 24 | 45
NC(C(=O)NO)C(=O)N[C@H]1CCN(Cc2ccccc2)C1 (stereo partly specified) | 2 | 37
O=C(NO)C(Cc1ccccc1)C(=O)NCCNc1cccc2ccccc12 (stereo unspecified) | 59 | 76
CC(C)CN(CCCCc1ccccc1)C(=O)CC(=O)NO | 22 | 45
CC(C)CC(C(=O)NO)C(=O)NCc1cccnc1 (stereo unspecified) | -4 | 30

Structure (SMILES) | inhibition [1] [%] | inhibition [2] [%]
NC(C(=O)NO)C(=O)NCc1ccc(F)cc1 (stereo unspecified) | 9 | 18
Cc1ccccc1CNC(=O)C(Cc1cccc(Oc2ccccc2)c1)C(=O)NO (stereo unspecified) | 99 | 86
NC(C(=O)NO)C(=O)NCCCCc1ccccc1 (stereo unspecified) | 56 | 42
O=C(NO)C(Cc1ccccc1)C(=O)NCCc1ccccn1 (stereo unspecified) | 29 | 47
O=C(CC(=O)N1CCN(C(c2ccccc2)c2ccccc2)CC1)NO | 21 | 14
NC(C(=O)NO)C(=O)NCc1ccc(Cl)cc1 (stereo unspecified) | 5 | 54
O=C(CC(=O)NCc1ccc(F)cc1)NO | 6 | 16
NC(C(=O)NO)C(=O)N(CCc1ccccc1)Cc1ccccc1 (stereo unspecified) | 4 | 34
O=C(NO)C(Cc1cccc(Oc2ccccc2)c1)C(=O)N1CCN(Cc2ccccc2)CC1 (stereo unspecified) | 84 | 47
O=C(CC(=O)NCc1ccccc1)NO | 2 | 19
O=C(CC(=O)NCCC(c1ccccc1)c1ccccc1)NO | 50 | 87
O=C(NO)C(Cc1ccccc1)C(=O)NCc1ccc(C(F)(F)F)cc1 (stereo unspecified) | 67 | 75
CC(C)CC(C(=O)NO)C(=O)N(CCc1ccccc1)Cc1ccccc1 (stereo unspecified) | 42 | 105
NC(C(=O)NO)C(=O)N1CCC2(CCNc3ccccc3O2)CC1 (stereo unspecified) | -4 | 9
CC(C)CN(CCCCc1ccccc1)C(=O)C(Cc1cccc(Oc2ccccc2)c1)C(=O)NO (stereo unspecified) | 36 | 52
CN(CCCCc1ccccc1)C(=O)C(N)C(=O)NO (stereo unspecified) | 12 | 10
CC(C)CC(C(=O)NO)C(=O)N1CCN(Cc2ccc3c(c2)OCO3)CC1 (stereo unspecified) | 21 | 19
O=C(NO)C(Cc1cccc(Oc2ccccc2)c1)C(=O)NCCc1ccccc1 (stereo unspecified) | 98 | 88
O=C(NO)C(Cc1ccccc1)C(=O)NC1CCN(Cc2ccccc2)CC1 (stereo unspecified) | 3 | 21
NC(C(=O)NO)C(=O)NCCc1ccccc1 (stereo unspecified) | -8 | 25

Structure (SMILES) | inhibition [1] [%] | inhibition [2] [%]
O=C(CC(=O)N1CCN(c2ccccc2)CC1)NO | -9 | 11
O=C(NO)C(Cc1cccc(Oc2ccccc2)c1)C(=O)NCc1cccnc1 (stereo unspecified) | 99 | 85
O=C(CC(=O)NCCc1ccccc1)NO | -2 | 27
CN(CCCNC(=O)C(Cc1cccc(Oc2ccccc2)c1)C(=O)NO)c1ccccc1 (stereo unspecified) | 77 | 83
O=C(CC(=O)NCCc1ccccn1)NO | -2 | 16
CC(C)CC(C(=O)NO)C(=O)N1CCN(Cc2ccccc2)CC1 (stereo unspecified) | 29 | 28
O=C(NO)C(Cc1ccccc1)C(=O)N1CCC(n2c(=O)[nH]c3ccccc32)CC1 (stereo unspecified) | -1 | 56
O=C(CC(=O)NCCNc1cccc2ccccc12)NO | 0 | 14
O=C(CC(=O)NC1CCN(Cc2ccccc2)CC1)NO | -2 | 14
NC(C(=O)NO)C(=O)N1CCN(c2ccccc2)CC1 (stereo unspecified) | -2 | 11
O=C(CC(=O)N1CCC(Cc2ccccc2)CC1)NO | 7 | 23
O=C(CC(=O)NCc1cccc(Oc2ccccc2)c1)NO | 44 | 55
O=C(NO)C(Cc1ccccc1)C(=O)N1CCC2(CCNc3ccccc3O2)CC1 (stereo unspecified) | 7 | 32
O=C(NO)C(Cc1cccc(Oc2ccccc2)c1)C(=O)N1CCC(n2c(=O)[nH]c3ccccc32)CC1 (stereo unspecified) | 74 | 76
O=C(NO)C(Cc1cccc(Oc2ccccc2)c1)C(=O)NC1CCN(Cc2ccccc2)CC1 (stereo unspecified) | 5 | 72
O=C(NO)C(Cc1cccc(Oc2ccccc2)c1)C(=O)N1CCC2(CCNc3ccccc3O2)CC1 (stereo unspecified) | 48 | 81
O=C(CC(=O)NCc1cccc(-c2ccccc2)c1)NO | 28 | 66
O=C(CC(=O)NC1Cc2ccccc2C1)NO | -2 | 12
